Columns and labels:
CDK2/Cyclin A2 = CDK2/Cyclin A2 (Homo sapiens, UniProt P24941); test: Inhibition of CDK2/cyclin A (unknown origin) using histone H1 as substrate after 30 mins in presence of [33P]-gamma-ATP by filter binding assay; assay type: protein-complex assay
CDK9/cyclin T1 = CDK9/cyclin T1 (Homo sapiens, UniProt P50750); test: Inhibition of CDK9/cyclin T1 (unknown origin) using YSPTSPSYSPTSPSYSPTSPKKK as substrate after 30 mins in presence of [33P]-gamma-ATP by filter binding assay; assay type: protein-complex assay
HL-60 = test: Growth inhibition of human HL60 cells after 48 hrs by MTT assay; assay type: functional; details: HL-60, 48 h
Method in brief: (§1)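 Cancer cell lines sourced from the National Cancer Institute (USA). Cells kept in appropriate growth medium at 37 °C, 95% humidity, 5% CO2. Antiproliferation read by tetrazolium (MTT) assay. GI50 values were determined only for compounds selected after an initial single-concentration screen.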

MIA PaCa-2 [1] = test: Growth inhibition of human MIAPaCa2 cells after 48 hrs by MTT assay; assay type: functional; details: MIA PaCa-2, 48 h; method in brief: as §1
CDK1/Cyclin A = CDK1/Cyclin A (Homo sapiens, UniProt P06493); test: Inhibition of CDK1/cyclin A (unknown origin) after 30 mins in presence of [33P]-gamma-ATP by filter binding assay; assay type: protein-complex assay
CDK1/Cyclin E = CDK1/Cyclin E (Homo sapiens, UniProt P06493); test: Inhibition of CDK1/cyclin E (unknown origin) after 30 mins in presence of [33P]-gamma-ATP by filter binding assay; assay type: protein-complex assay
CDK6/cyclin D1 = CDK6/cyclin D1 (Homo sapiens, UniProt Q00534); test: Inhibition of CDK6/cyclin D1 (unknown origin) after 30 mins in presence of [33P]-gamma-ATP by filter binding assay; assay type: protein-complex assay
CDK6/cyclin D3 = CDK6/cyclin D3 (Homo sapiens, UniProt Q00534); test: Inhibition of CDK6/cyclin D3 (unknown origin) after 30 mins in presence of [33P]-gamma-ATP by filter binding assay; assay type: protein-complex assay
[2] = target: Cyclin-dependent kinase 4/cyclin D1 (Homo sapiens) (UniProt P11802+P24385); test: Inhibition of full length wild type human CDK4/cyclin D1 expressed in mammalian expression system at 0.5 uM by KINOMEscan method relative to control
Method in brief: (§2)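 Competition binding screen (KINOMEscan) at 0.5 μM; primary binding read out as % of control, lower values indicating stronger interaction.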

[3] = target: Citron Rho-interacting kinase (Homo sapiens) (UniProt O14578); test: Inhibition of partial length wild type human CIT expressed in bacterial expression system at 0.5 uM by KINOMEscan method relative to control; method in brief: as §2
[4] = target: Dual specificity mitogen-activated protein kinase kinase 5 (Homo sapiens) (UniProt Q13163); test: Inhibition of partial length wild type human MEK5 expressed in mammalian expression system at 0.5 uM by KINOMEscan method relative to control; method in brief: as §2
MDA-MB-231 = test: Growth inhibition of human MDA-MB-231 cells after 48 hrs by MTT assay; assay type: functional; details: MDA-MB-231, 48 h; method in brief: as §1
COLO 205 = test: Growth inhibition of human COLO205 cells after 48 hrs by MTT assay; assay type: functional; details: COLO 205, 48 h; method in brief: as §1
A-431 = test: Growth inhibition of human A431 cells after 48 hrs by MTT assay; assay type: functional; details: A-431, 48 h; method in brief: as §1
MIA PaCa-2 [5] = test: Induction of apoptosis in human MIAPaCa2 cells assessed as caspase-7 cleavage by Western blot method; assay type: functional, cell-based
Method in brief: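 Lysate protein quantified against a BSA standard; 70 μg resolved by SDS-PAGE, transferred to PVDF overnight at 4 °C, 30 V; blocked 1 h in 5% nonfat milk/TBST; primary antibodies 2–4 h, HRP anti-mouse secondary 1 h; ECL detection on X-ray film.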

[6] = n-octanol-water partition co-efficient, log P of compound by shake flask method; assay type: physicochemical
[7] = Ionization constant, pKa of compound by UV spectrophotometric analysis; assay type: physicochemical
Cytochrome P450 3A4 = Cytochrome P450 3A4 (Homo sapiens, UniProt P08684); test: Inhibition of human CYP3A4 using fluorogenic substrate preincubated with co-factor for 10 mins followed by enzyme-substrate addition by fluorometric method; assay type: ADME
Method in brief: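 Cofactor plus test item or vehicle, in triplicate, preincubated 10 min at 37 °C; prewarmed enzyme–substrate mix added and incubated at 37 °C with shaking. Quench: acetonitrile (CYP2C19, CYP3A4) or 0.25 M Tris in 60% methanol (CYP2C9, CYP2D6). Metabolite fluorescence read; % inhibition computed against enzyme controls and enzyme-free blanks.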

[8] = Half life in mouse liver microsomes at 100 uM after 30 mins by LC-MS/MS analysis; assay type: ADME, microsome
Method in brief: (§3)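 Parent loss followed over time to give half-life, with NADPH as cofactor for microsomal phase I metabolism.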

[9] = Intrinsic clearance in mouse hepatocytes assessed per million cells at 3 uM after 180 mins by LC-MS/MS analysis; assay type: ADME, cell-based, Hepatocyte; details: read-out: CLH
[10] = Intrinsic clearance in monkey hepatocytes assessed per million cells at 3 uM after 180 mins by LC-MS/MS analysis; assay type: ADME, cell-based, Macaca mulatta, Hepatocyte; details: rhesus monkey, read-out: CLH
[11] = Half life in mouse liver S9 fraction preincubated for 5 mins followed by NADPH addition measured after 30 mins by LC-MS/MS analysis; assay type: ADME, tissue-based; method in brief: as §3
[12] = Half life in dog liver S9 fraction preincubated for 5 mins followed by NADPH addition measured after 30 mins by LC-MS/MS analysis; assay type: ADME, tissue-based, Canis lupus familiaris
[13] = Half life in monkey liver S9 fraction preincubated for 5 mins followed by NADPH addition measured after 30 mins by LC-MS/MS analysis; assay type: ADME, tissue-based, Macaca mulatta; details: rhesus monkey
[14] = Intrinsic clearance in monkey liver S9 fraction assessed per mg of protein preincubated for 5 mins followed by NADPH addition measured after 30 mins by LC-MS/MS analysis; assay type: ADME, tissue-based, Macaca mulatta; details: rhesus monkey, s9, 0.5 h
[15] = Clearance in BALB/c mouse at 1 mg/kg, iv by LC-MS/MS analysis; assay type: ADME, organism-based; details: in vivo
[16] = Volume of distribution at steady state in BALB/c mouse at 1 mg/kg, iv by LC-MS/MS analysis; assay type: ADME, organism-based; details: in vivo, read-out: Vdss
[17] = Cmax in BALB/c mouse at 3 mg/kg, po by LC-MS/MS analysis; assay type: ADME, organism-based; design: dose 3 mg/kg, route oral; details: in vivo
[18] = AUC in Sprague-Dawley rat at 10 mg/kg, po by LC-MS/MS analysis; assay type: ADME, organism-based; details: in vivo
[19] = AUC in Sprague-Dawley rat at 30 mg/kg, po by LC-MS/MS analysis; assay type: ADME, organism-based; details: in vivo
[20] = Pancreas to plasma partition coefficient, Kp of the compound in Sprague-Dawley rat at 30 mg/kg, po measured at 8 hrs; assay type: ADME, organism-based; details: pancreas and plasma
Kidney = test: Drug uptake in Sprague-Dawley rat kidney at 30 mg/kg, po after 8 hrs; assay type: ADME, organism-based; details: in vivo
[21] = Ratio of Cmax in BALB/c mouse at 30 mg/kg, po to GI50 for human HL60 cells
Salmonella typhimurium [22] = test: Mutagenicity in Salmonella typhimurium TA1535 at 50 ug/plate in presence of liver S9 fraction by Ames test; assay type: toxicity; details: salmonella enterica subsp. enterica serovar typhimurium
Salmonella typhimurium [23] = test: Mutagenicity in Salmonella typhimurium TA100 at 50 ug/plate in absence of liver S9 fraction by Ames test; assay type: toxicity; details: salmonella enterica subsp. enterica serovar typhimurium

Chain of CDK9/cyclin T1 (O60563 whole entry): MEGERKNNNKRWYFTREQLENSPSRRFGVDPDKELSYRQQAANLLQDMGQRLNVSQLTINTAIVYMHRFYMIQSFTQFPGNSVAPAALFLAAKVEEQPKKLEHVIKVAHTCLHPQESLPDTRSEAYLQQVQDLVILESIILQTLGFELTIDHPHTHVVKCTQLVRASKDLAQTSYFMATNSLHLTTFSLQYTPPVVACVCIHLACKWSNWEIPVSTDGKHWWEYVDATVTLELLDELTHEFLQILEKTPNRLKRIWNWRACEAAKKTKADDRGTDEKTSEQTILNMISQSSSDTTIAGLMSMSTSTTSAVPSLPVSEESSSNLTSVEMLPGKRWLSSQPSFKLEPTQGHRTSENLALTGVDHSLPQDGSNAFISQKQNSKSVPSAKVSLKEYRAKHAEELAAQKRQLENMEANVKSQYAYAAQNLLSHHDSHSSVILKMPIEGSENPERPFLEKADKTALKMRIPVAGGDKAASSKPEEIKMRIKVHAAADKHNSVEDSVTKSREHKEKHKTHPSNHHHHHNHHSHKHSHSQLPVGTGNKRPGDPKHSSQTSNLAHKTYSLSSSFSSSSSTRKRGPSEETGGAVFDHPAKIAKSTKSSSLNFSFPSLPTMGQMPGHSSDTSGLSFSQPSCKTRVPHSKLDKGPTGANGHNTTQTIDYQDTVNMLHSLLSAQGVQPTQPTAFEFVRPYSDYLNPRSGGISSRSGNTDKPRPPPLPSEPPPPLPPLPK
Chain of CDK9/cyclin T1 (P50750 whole entry): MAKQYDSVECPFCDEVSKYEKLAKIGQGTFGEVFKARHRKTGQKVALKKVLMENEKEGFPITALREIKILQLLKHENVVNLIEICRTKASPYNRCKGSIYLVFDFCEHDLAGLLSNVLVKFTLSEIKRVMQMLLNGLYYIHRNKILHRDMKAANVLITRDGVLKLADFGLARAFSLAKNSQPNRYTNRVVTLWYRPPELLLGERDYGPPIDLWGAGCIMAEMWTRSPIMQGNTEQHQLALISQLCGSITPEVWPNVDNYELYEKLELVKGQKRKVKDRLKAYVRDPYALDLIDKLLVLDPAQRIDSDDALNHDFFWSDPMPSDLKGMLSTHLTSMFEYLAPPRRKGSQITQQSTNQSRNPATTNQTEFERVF
Chain of CDK1/Cyclin E (P06493 whole entry): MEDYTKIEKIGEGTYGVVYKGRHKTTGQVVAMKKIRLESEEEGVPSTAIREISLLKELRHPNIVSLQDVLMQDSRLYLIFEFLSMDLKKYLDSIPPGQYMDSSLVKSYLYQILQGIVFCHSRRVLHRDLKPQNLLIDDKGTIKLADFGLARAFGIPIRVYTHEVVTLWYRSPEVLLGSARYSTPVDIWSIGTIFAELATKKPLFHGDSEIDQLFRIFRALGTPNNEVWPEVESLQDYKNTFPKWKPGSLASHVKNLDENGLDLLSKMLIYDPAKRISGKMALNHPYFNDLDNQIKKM
Chain of CDK1/Cyclin E (P24864 whole entry, further chain): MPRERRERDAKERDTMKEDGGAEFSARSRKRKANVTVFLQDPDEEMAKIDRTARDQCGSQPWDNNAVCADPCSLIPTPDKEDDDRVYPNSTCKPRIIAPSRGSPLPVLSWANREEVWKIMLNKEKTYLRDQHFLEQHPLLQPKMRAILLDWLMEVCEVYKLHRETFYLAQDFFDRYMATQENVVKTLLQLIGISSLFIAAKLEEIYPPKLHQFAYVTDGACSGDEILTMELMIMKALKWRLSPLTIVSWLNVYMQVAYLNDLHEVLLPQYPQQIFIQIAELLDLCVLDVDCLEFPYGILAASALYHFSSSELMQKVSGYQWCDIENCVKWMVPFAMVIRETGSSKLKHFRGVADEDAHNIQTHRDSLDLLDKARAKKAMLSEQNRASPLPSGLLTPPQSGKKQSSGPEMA
Chain of CDK1/Cyclin A (P06493 whole entry): as the sequence (P06493 whole entry) above
Chain of CDK1/Cyclin A (P20248 whole entry, further chain): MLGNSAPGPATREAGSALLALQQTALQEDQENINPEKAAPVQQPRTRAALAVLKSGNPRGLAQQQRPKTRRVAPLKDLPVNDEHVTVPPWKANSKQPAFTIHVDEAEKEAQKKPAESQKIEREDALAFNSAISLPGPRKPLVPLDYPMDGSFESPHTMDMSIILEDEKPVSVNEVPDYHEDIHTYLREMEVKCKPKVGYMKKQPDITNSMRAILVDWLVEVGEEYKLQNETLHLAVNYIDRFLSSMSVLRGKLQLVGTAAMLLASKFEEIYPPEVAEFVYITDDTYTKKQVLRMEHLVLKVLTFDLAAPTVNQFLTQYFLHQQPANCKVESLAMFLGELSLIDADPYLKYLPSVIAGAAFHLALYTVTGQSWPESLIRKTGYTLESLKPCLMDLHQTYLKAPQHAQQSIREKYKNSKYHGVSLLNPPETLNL
Chain of Cytochrome P450 3A4 (P08684 whole entry): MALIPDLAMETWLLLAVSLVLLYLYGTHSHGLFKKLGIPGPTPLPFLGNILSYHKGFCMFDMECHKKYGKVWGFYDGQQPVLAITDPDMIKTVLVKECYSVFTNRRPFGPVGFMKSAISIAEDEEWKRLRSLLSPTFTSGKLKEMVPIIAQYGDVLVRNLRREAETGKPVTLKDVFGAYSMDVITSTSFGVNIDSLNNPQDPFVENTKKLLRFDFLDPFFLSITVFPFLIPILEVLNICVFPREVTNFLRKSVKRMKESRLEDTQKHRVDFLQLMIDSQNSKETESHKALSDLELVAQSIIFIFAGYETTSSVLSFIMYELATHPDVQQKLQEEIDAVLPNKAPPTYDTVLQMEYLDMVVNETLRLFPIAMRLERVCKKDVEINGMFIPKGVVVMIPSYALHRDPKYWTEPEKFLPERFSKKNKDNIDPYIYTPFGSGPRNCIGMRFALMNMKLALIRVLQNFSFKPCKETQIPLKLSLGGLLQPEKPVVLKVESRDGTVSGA
Chain of CDK6/cyclin D3 (P30281 whole entry): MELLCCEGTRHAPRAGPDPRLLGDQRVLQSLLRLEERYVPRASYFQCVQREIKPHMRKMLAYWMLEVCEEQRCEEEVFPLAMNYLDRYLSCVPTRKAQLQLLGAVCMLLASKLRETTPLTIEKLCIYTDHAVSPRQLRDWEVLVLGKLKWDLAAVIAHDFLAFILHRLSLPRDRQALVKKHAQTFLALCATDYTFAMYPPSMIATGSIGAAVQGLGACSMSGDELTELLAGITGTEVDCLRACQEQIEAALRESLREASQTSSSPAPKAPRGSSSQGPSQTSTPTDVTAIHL
Chain of CDK6/cyclin D3 (Q00534 whole entry): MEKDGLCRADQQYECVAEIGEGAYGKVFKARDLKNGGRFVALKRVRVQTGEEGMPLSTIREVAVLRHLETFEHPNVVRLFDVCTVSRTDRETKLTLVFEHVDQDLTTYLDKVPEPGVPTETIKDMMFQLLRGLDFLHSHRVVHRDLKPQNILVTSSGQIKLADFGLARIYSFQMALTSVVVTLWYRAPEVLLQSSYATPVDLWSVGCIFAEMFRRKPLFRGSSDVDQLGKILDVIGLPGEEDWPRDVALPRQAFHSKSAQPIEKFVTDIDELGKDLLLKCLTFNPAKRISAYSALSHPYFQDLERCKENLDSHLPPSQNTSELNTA
Chain of Dual specificity mitogen-activated protein kinase kinase 5 (Homo sapiens) (Q13163 whole entry): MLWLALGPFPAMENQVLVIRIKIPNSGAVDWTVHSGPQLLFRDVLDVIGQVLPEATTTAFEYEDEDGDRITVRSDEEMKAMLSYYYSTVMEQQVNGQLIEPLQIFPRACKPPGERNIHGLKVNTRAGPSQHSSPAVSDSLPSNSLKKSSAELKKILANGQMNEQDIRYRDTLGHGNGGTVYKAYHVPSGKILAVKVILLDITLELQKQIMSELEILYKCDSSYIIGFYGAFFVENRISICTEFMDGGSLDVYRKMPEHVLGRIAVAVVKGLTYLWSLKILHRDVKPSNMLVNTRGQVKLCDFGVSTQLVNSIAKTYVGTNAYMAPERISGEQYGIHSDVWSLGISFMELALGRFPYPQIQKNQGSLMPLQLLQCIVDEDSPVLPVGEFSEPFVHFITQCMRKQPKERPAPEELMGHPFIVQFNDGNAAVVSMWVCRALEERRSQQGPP
Chain of CDK6/cyclin D1 (P24385 whole entry): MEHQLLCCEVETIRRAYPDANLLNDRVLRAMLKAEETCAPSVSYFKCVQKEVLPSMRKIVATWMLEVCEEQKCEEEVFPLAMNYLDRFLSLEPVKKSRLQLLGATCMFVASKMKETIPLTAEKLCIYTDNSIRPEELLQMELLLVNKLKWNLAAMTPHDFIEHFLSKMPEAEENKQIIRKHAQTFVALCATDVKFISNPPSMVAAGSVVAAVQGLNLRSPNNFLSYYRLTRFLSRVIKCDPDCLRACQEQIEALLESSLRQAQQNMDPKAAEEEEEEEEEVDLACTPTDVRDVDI
Chain of CDK6/cyclin D1 (Q00534 whole entry): as the sequence (Q00534 whole entry) above

CN1CC[C@H](c2c(O)cc(O)c3c(=O)cc(/C=C/c4c(Cl)cccc4Cl)oc23)[C@H](O)C1
IC50 (CDK2/Cyclin A2): 0.0155 to 0.016 µM
IC50 (CDK9/cyclin T1): 0.0019 µM
GI50 (HL-60): 0.9 µM
GI50 (MIA PaCa-2 [1]): 1 µM
IC50 (CDK1/Cyclin A): 0.00493 µM
IC50 (CDK1/Cyclin E): 0.0759 µM
IC50 (CDK6/cyclin D1): 0.045 µM
IC50 (CDK6/cyclin D3): 0.199 µM
inhibition [2]: > 98%
inhibition [3]: > 98%
inhibition [4]: > 98%
GI50 (MDA-MB-231): 4 µM
GI50 (COLO 205): 7 µM
GI50 (A-431): 8 µM
Activity (MIA PaCa-2 [5]): Dose-dependent effect
logP [6]: 3.09
pKa [7]: 5.4
IC50 (Cytochrome P450 3A4): > 20 µM
half-life at 100 µM [8]: > 0.5 h
hepatocyte CLint at 3 µM [9]: 14.9 µL/min/1e6 cells
hepatocyte CLint at 3 µM [10]: 10.6 µL/min/1e6 cells
half-life [11]: 1.43 h
half-life [12]: 1.95 h
half-life [13]: 0.933 h
CLint [14]: 25 µL/min/mg
clearance [15]: 55.4 mL/min/kg
Vd [16]: 14.1 L/kg
Cmax [17]: 216 nM
AUC [18]: 5.68 µM·h
AUC [19]: 15.9 µM·h
Kp at 8 h [20]: 10.5
Drug uptake (Kidney): Active
Ratio [21]: 4
Activity (Salmonella typhimurium [22]): Non-Toxic
Activity (Salmonella typhimurium [23]): Non-Toxic
